Fewer inactive variants are shown than the library holds.
B1: tRNA (parent)
chain: GUUCCGUUGGCGUAAUGGUAACGCGUCUCCCUCCUAAGGAGAAGACUGCGGGUUCGAGUCCCGUACGGAACG

Variants of: B1
Assay: yeast fitness relative to wild type (ratio to wild type); higher = fitter; tRNA-Arg(CCU), competitive growth, 37 C, YPD
Procedure, shortened: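 Changes in genotype frequencies gave Darwinian fitness relative to wild type. Frequencies were read by 100-nucleotide paired-end sequencing of gene amplicons before and after pooled Saccharomyces cerevisiae strains, carrying tRNA-Arg(CCU) gene variants at the native locus, were competed in YPD at 37°C for 24 hours in six replicates. A genotype was kept only with ≥ 100 starting reads, and estimates < 0.5 were set to 0.5.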

| Variant | yeast fitness |
| --- | --- |
| GUUCCGUCGGCGUAAUGGUAACGCGUCUCCCUCCUAAGGAGAAGACUGCGGGUUAGAGUCGCGUACGGAACG | ≤ 0.5 |
| GUUCCGUCGGCGUAAUGGUAACGCGUCUCCCUCCUAAGGAGAAGACUGCGGGUUCGAGUGCCGUACGGAACG | 0.705 |
| GUUCCGUCGGCGUAAUGGUAACGCGUCUCCCUCCUAAGGAGAAGACUGCGGGUUCGAGUUCCGUACGGAACG | 0.832 |
| GUUCCGUCGGCGUAAUGGUAACGCGUCUCCCUCCUAAGGAGAAGACUGCGGGUUCGAGUCCUGUACGGAACG | 0.881 |
| GUUCCGUCAGCGUAAUGGUAACGCGUCUCCCUCCUAAGGAGAAGACUGCGGGUUCGAGUCCCGUACGGAACG | 0.894 |
| GUUCCGUCAGCGUAAUGGUCACGCGUCUCCCUCCUAAGGAGAAGACUGCGGGUUCGAGUCCCGUACGGAACG | 0.772 |
| GUUCCGUCAGCGUAAUGGUAACGCGUCUCCCUCCUAAGGCGAAGACUGCGGGUUCGAGUCCCGUACGGAACG | 0.672 |
| GUUCCGUCAGCGUAAUGGUAACGCGUCUCCCUCCUAAGGCGAAGGCUGCGGGUUCGGGUCCCGUACGGAACG | ≤ 0.5 |
| GUUCCGUCAGCGUAAUGGUAAGGCGUCUCCCGCCUAAGGAGAAGACUGGGGGUUCGAGUCCCGUACGGAACG | ≤ 0.5 |
| GUUCCGUCAGCGUAAUGGUAACGCGUCUCCCUCUUAAGCAGAAGACUGCGGGUUCGAGUCCCGUACGGAACG | ≤ 0.5 |
| GUUCCGUCAACGUAAUGGUAACCCGUCUUCCUCCUCAGGAGAAGACUGGGGGUUCGAGUCCCGUACGGAUCG | 0.534 |
| GUUCCGUCAGCGUAAUCGUAACGCGUCUCCCUCCUAAGGAGAAGACUGCGGGUUCCAGUCCCGUACGGAACG | 0.532 |
| GUUCCGUCAGCGUAAUGGUAACGCGUCUCCCUCCUAAGGACAAGACUGCGGGUUCGAGUCCCGUACGGUACG | ≤ 0.5 |
| GUUCCGUCAGCGAAGUGGUAACGCGUCUCCCUCCUAUGGAGAAGAUUGCGGGUUCGAGUCCCGUACGAAACG | ≤ 0.5 |
| GUUCCGUCAGCGCAAUGGUCACGCGUCUCCCUCCUAAGGAGAAGACUGCGGGUUCGAGUCCCGUACGGAACG | 0.541 |
| GUUCCGUCAGCGUAAUGGUAACGCGUCUCCCUCCUAAGGAGAAGACUGCGGGUUCGAGACCCGUACGGAGCG | ≤ 0.5 |
| GUUCCGUCCGCGUAAUGGUAACGCGUCUCCCUCCUAAGGAGAAGACUGCGGGUUCGAGUCCCGUACGGAACG | 0.695 |
| GUUCCGUCCGCGUAAUGGUACCGGGUCUCCCGCCUAAAGAGAAGACUGCGGGUUCGAGUCCCGUACGGAACG | ≤ 0.5 |
| GUUCCGUCCGCGAAAUGGUAACGCAUCUCCCUCCUAAGGCGAAGACUGCGGGUUCGCGUCACGUACAGAACG | ≤ 0.5 |

| Variant | yeast fitness |
| --- | --- |
| GUUCCGUCUGCGUAAUGGUAACGCGUCUACCUCGUGAGGCGAAGACAGCGGGUUCGAGUCCCGCACGGAACG | ≤ 0.5 |
| GUUCCGUCGACGUAAUGGUAACGCGUCUCCCUCCUAAGGGGAAGACUGCGGGUUCGAGUCCCGUGCAGAACG | ≤ 0.5 |
| GUUCCGUCGACGUAAUGGUAACGCGUCUCCCUCCUAAGGGGAAGACUGCGGGUUCGAGUCCCGUACAGAACG | 0.593 |
| GUUCCGUCGAGCUAAUGGUAACGCGUCUGCCUCCUAAGGAGAAGACUGCGGGUUCGAGUCCCGUACGGAACG | ≤ 0.5 |
| GUUCCGUCGACGUAAUGGUAAGGCGUCUCCCUCCUAAGGAGAAGACUGCGGGUUCGAGUCCCGUACGGAACG | ≤ 0.5 |
| GUUCCGUCGACGUAAUGGUAACGCGUCUGCCUCCUAAGGAGAAGACUGCGGGUUCCAGUCCCGUACGGAACG | ≤ 0.5 |
| GUUCCGUCGACGUAAUGGUAACCCGUCUCCCUUCUAAGGAGAAGACUGCGGGUUCGAGUCCCGUACGGAACG | 0.611 |
| GUUCCGUCGACGUAAAGGUAACGCGUCUCCCUCCUAAGGAGAAGACUGCGGGUUCGAGUCCCGUGCGGAACG | 0.605 |
| GUUCCGUCGACGUAAUGGCAACGCGUCUCCCUCAUAAGGAGAAGAUUGCGGGUUCGAGUCCCGUCCGGAACG | ≤ 0.5 |
| GUUCCGUCGACGUAAUGGCAACGCGUCUCCCUCCUAAGGAAAAGACCGCGGGUUCGAGUCCCGUACGGAACG | 0.537 |
| GUUCCGUCGCCGUAAUGGUAACGCGUCUCCCUCCUAAGGAGAAGACUGCGGGUUCGAGUCCCGUACGGAACG | 0.639 |
| GUUCCGUCGCCGUAAUGGUAUCCCGUCUCCCUCCUAAGGAGAAGACUGCGGGUUCAAGUCACGUGCGGAACG | ≤ 0.5 |
| GUUCCGUCGGCAUAAUGGUAUCGCGUCUCCCUCCUAAGGAGAAGACUGCGGGUUCGAGUCCCGUACGGAUCG | ≤ 0.5 |
| GUUCCGUCGGCAUAAUGGUAACGCGUCUCCCUCCUAAGGCGAAGACUGCGGGUUCGAGUCCCGUACGGCACG | 0.56 |
| GUUCCGUCGGCAUAAUGGUAACGCGUCUCCCUCCUAAGGAGAAGACUGCGGGUUCGAGUCCAGUACGGAACG | ≤ 0.5 |
| GUUCCGUCGGCAUAAUGAUAACGCGUCUCCCUCCUACGGAGAAGACUGCGGGUUAGAGUGCCCUACGGAACG | ≤ 0.5 |
| GUUCCGUCGGCAUAAUGGUAACGCAUCUCCCUCCUAAGGAGAAGACUGCGGGUUCGAGUCCCGUACGGAACG | 0.734 |
| GUUCCGUCGGCAUAAUGGUAACGCGUCUCCCUCCUAAGGAGAAGACUGCGAGUUCGAGUCCCGUAAGGAACG | ≤ 0.5 |

— the RNAGym collection of RNA variant scans (doi:10.1126/science.aae0568)
